These results are taken from ChEMBL document CHEMBL5325428 (Eur J Med Chem, 2023).

Series [1] has as its target Replicase polyprotein 1ab (Severe acute respiratory syndrome coronavirus 2, UniProt P0DTD1). Briefly: Inhibition of N-terminal His6-tagged full length SARS-CoV-2 3CLpro using FAM-SAVLQ as substrate preincubated with enzyme for 1 hr followed by susbtrate addition and measured after 1 hr by FRET assay.
In series [2] the target is Prothrombin (Homo sapiens, UniProt P00734). Briefly: Inhibition of human thrombin. Type of series: toxicity. A digest of the protocol: (§1)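 Commercial purified human proteases were assayed following the manufacturers' procedures. IC50 values are mean ± SD.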
Series [3] in a line: Cytotoxicity against human HEK293T cells assessed as reduction in cell viability incubated for 72 hrs by CytoTox 96 nonradioactive assay. It is filed as toxicity, cell-based, HEK-293T.
Series [4] has as its target T1, Neutrophil elastase (Homo sapiens, UniProt P08246).
T1 sequence (P08246 whole entry): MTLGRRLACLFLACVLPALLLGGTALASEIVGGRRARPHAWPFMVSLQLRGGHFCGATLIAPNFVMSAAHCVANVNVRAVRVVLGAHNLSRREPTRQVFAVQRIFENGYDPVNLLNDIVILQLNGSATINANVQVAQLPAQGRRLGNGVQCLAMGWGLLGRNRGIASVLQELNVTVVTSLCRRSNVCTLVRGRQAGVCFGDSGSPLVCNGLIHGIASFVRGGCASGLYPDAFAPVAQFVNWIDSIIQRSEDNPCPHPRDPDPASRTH
Briefly: Inhibition of human neutrophil elastase. Type of series: toxicity. A digest of the protocol: as §1

For series [5], the target named is T2, Cathepsin G (Homo sapiens, UniProt P08311).
T2 sequence (P08311 whole entry): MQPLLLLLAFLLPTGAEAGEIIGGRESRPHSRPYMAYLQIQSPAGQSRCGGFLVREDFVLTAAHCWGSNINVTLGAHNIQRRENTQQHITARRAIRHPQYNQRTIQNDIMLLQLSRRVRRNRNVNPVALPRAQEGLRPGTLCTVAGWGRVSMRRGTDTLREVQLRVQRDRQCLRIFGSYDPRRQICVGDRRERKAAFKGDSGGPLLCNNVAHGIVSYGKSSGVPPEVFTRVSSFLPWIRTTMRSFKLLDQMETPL
Briefly: Inhibition of human Cathepsin G. It is filed as toxicity. A digest of the protocol: as §1

The subject of series [6] is Feline infectious peritonitis virus. Briefly: Antiviral activity against FIPV 1146 infected in CRFK cells assessed as inhibition of viral replication incubated for upto 168 hrs by TCID50 method. Type of series: functional, organism-based. The following applies: Alphacoronavirus 1, 1146, CRFK. A digest of the protocol: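 Crandell-Rees feline kidney cells infected with FIPV-1146; test compounds added to the medium at various concentrations. EC50 was fitted from the dose-dependent inhibition curve with a variable slope. Values are mean ± SD.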

Series [7] in a line: Safety index, ratio of CC50 for cytotoxicity against human HEK293T cells to EC50 for antiviral activity against SARS-CoV-2 Wuhan-HU-1 infected in HEK293T cells. Type of series: toxicity, cell-based. As to conditions: read-out: Ratio CC50/EC50. A digest of the protocol:
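In vitro safety index was calculated as the 293T CC50 divided by the SARS-CoV-2 replicon EC50.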

Series [8] deals with chymotrypsin (Homo sapiens, UniProt P17538+P40313+Q6GPI1+Q99895). The series can be described thus: Inhibition of human chymotrypsin. It is filed as toxicity. A digest of the protocol:
as §1

Series [9] deals with SARS-CoV-2. The series can be described thus: Antiviral activity against SARS-CoV-2 Wuhan-HU-1 infected in HEK293T cells assessed as inhibition of viral replication incubated for 30 hrs by luciferase reporter gene assay. It is filed as functional, organism-based. As to conditions: Severe acute respiratory syndrome coronavirus 2, Wuhan-HU-1, HEK-293T. A digest of the protocol:
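This is a non-infectious Wuhan-Hu-1 replicon system, not infectious virus. Replicon RNA was electroporated into 293T cells, which were then incubated for 30 h with compound at 2, 0.5, 0.1 and 0.02 µM or with 0.1% DMSO. Read-out was luciferase activity. Values are mean ± SD.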
For orientation: A reporter such as luciferase makes a cellular process visible.

In series [10] the target is Cathepsin D (Homo sapiens, UniProt P07339). Briefly: Inhibition of human Cathepsin D. Type of series: toxicity. A digest of the protocol:
as §1

In series [11] the target is Procathepsin L (Homo sapiens, UniProt P07711). The series can be described thus: Inhibition of human Cathepsin L. It is filed as toxicity. A digest of the protocol:
as §1

Series [12] concerns the target Cathepsin B (Homo sapiens, UniProt P07858). The series can be described thus: Inhibition of human Cathepsin B. It is filed as toxicity. A digest of the protocol:
as §1

The nature of series [13]: Inhibition of MERS-CoV 3CLpro using FAM-SAVLQ as substrate preincubated with enzyme for 1 hr followed by susbtrate addition and measured after 1 hr by FRET assay. The arrangement: species or system Middle East respiratory syndrome-related coronavirus.

Sequence of Procathepsin L (P07711 whole entry): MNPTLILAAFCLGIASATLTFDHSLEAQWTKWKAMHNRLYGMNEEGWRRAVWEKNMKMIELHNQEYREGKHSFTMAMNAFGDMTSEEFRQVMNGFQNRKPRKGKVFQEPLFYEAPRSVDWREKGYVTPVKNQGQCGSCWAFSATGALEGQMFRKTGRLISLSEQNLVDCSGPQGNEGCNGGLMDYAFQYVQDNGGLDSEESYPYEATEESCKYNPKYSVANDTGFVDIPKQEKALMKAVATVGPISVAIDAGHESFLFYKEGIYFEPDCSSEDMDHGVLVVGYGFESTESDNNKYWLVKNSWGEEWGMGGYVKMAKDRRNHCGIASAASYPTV
Sequence of Cathepsin D (P07339 65-162 limits assumed): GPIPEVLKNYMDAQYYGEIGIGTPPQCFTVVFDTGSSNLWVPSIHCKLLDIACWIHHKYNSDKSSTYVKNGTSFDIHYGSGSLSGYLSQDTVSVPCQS
Sequence of Cathepsin D (P07339 169-412 limits assumed): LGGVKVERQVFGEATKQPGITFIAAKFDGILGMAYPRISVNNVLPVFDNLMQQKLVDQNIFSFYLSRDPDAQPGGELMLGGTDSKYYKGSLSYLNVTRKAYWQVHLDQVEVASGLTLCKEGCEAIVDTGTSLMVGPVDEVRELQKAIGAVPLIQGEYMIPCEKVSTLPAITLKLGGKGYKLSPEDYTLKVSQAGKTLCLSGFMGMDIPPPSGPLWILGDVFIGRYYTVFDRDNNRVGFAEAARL

In the case of `[2H]C([2H])(OC(=O)N[C@@H](CC(C)C)C(=O)N[C@H](C=O)C[C@@H]1CCNC1=O)C(C)(C)Oc1ccc(Cl)cc1`, the IC50 (commonly the midpoint of a concentration-inhibition curve) in [1] was 170 nM; in series [2], more than 50000 nM; in series [4] it was more than 50000 nM; in series [5], more than 50000 nM; in series [8] it was more than 50000 nM; in series [10] it was more than 50000 nM. For the same compound, the IC50 in [11] is 40 nM; in series [12], 800 nM. In addition, the CC50 (usually the concentration giving 50% cytotoxicity) at 72 h in [3] was more than 50000 nM. For the same compound, the EC50 – broadly, the concentration needed to bring the measured effect to its halfway point – was found to be 100 nM in series [6] and 15 nM in [9]. The selectivity ratio in series [7] came out at 3330.
As for `CC(C)C[C@H](NC(=O)OCC(C)(C)Sc1ccccc1)C(=O)N[C@H](C=O)C[C@@H]1CCNC1=O`, the IC50 in [1] is 70 nM; in [2] it was more than 50000 nM; in series [4], more than 50000 nM; in series [5] it was more than 50000 nM; in series [13] it was 80 nM; in [8] it was more than 50000 nM. The IC50 in series [10] was more than 50000 nM; in series [11] it was 30 nM; in [12] it was 1900 nM. The CC50 at 72 h in [3] is more than 50000 nM. Also, the concentration for a half-maximal effect (EC50) was 80 nM in series [6] and 12 nM in series [9]. Further, the selectivity ratio in [7] is 3330.
As to `[2H]C([2H])(OC(=O)N[C@@H](CC(C)C)C(=O)N[C@H](C=O)C[C@@H]1CCNC1=O)C(C)(C)Sc1ccccc1`, the IC50 in series [1] was 200 nM; in [2], more than 50000 nM; in series [4], more than 50000 nM; in series [5], more than 50000 nM; in series [13] it was 60 nM; in [8], more than 50000 nM. In addition, the IC50 in [10] was more than 50000 nM; in [11], 30 nM; in series [12], 2000 nM. For the same compound, in series [3], the CC50 at 72 h is more than 50000 nM. For the same compound, the EC50 in series [6] was 100 nM; in series [9], 11 nM. In addition, in series [7], the selectivity ratio is 3330.
On to `CC(C)C[C@H](NC(=O)OCC(C)(C)Sc1ccccc1)C(=O)N[C@H](C#N)C[C@@H]1CCNC1=O`, for which the IC50 is 490 nM in [1]; more than 50000 nM in series [2]; more than 50000 nM in series [4]; more than 50000 nM in series [5]; 410 nM in series [13]; more than 50000 nM in series [8]. Besides, the figures for the IC50 in series [10], in series [11] and in series [12] were more than 50000 nM, 30 nM and 2600 nM, respectively. Besides, the CC50 at 72 h in [3] is more than 50000 nM. Moreover, the values for the EC50 in series [6] and in series [9] were 1320 nM and 60 nM, respectively.
As for `CC(C)C[C@H](NC(=O)OCC(C)(C)Sc1ccccc1)C(=O)N[C@@H](C[C@@H]1CCNC1=O)C(=O)C(=O)NC1CC1`, the IC50 in series [1] is 210 nM; in series [2], more than 50000 nM; in series [4] it was more than 50000 nM; in series [5], more than 50000 nM; in series [8] it was more than 50000 nM; in [10] it was more than 50000 nM. Also, the IC50 in series [11] was 40 nM; in [12], 2000 nM. The cytotoxic concentration (CC50) at 72 h in series [3] is more than 50000 nM. Moreover, the values for the EC50 in series [6] and in [9] were 710 nM and 50 nM, respectively.
Regarding `CC(C)C[C@H](NC(=O)OCC(C)(C)Oc1ccc(F)cc1)C(=O)N[C@H](C=O)C[C@@H]1CCNC1=O`, the IC50 was 220 nM in [1]; more than 50000 nM in [2]; more than 50000 nM in [4]; more than 50000 nM in series [5]; more than 50000 nM in [8]; more than 50000 nM in series [10]. Moreover, the values for the IC50 in [11] and in series [12] were 30 nM and 1900 nM, respectively. Besides, the CC50 at 72 h in series [3] was more than 50000 nM. In addition, in [6], the EC50 was determined as 70 nM.
As for `CC(C)C[C@H](NC(=O)OCC(C)(C)Oc1cccc(Cl)c1)C(=O)N[C@H](C=O)C[C@@H]1CCNC1=O`, the IC50 in [1] is 190 nM; in [2], more than 50000 nM; in series [4] it was more than 50000 nM; in [5], more than 50000 nM; in series [8], more than 50000 nM; in series [10] it was more than 50000 nM. For the same compound, the IC50 in series [11] is 20 nM; in series [12], 900 nM. Besides, in [3], the CC50 at 72 h was more than 50000 nM. For the same compound, the EC50 in series [6] turned out to be 60 nM; in series [9], 13 nM. Moreover, the selectivity ratio in series [7] was 3330.
Consider `CC(C)C[C@H](NC(=O)OCC(C)(C)Sc1cccc(Cl)c1)C(=O)N[C@H](C=O)C[C@@H]1CCNC1=O`, for which the IC50 is 150 nM in [1]; more than 50000 nM in [2]; more than 50000 nM in series [4]; more than 50000 nM in series [5]; 110 nM in series [13]; more than 50000 nM in [8]. In addition, the values for the IC50 in [10], in series [11] and in series [12] were more than 50000 nM, 30 nM and 1400 nM, respectively. Besides, in series [3], the CC50 at 72 h is more than 50000 nM. Further, the EC50 in series [6] came to 190 nM; in series [9], 10 nM. The selectivity ratio in series [7] was determined as 3330.
